Screening results deposited in PubChem BioAssay by Broad Institute.
Sampled rows, rich in hits. Any-hit rate of the full collection: about 4%.
Ecoli rRNA inh: inhibitors of bacterial rRNA selective over humanized ribosomes | GFP signal change (wild-type ribosome), % (no concentration beside the values) | E. coli WT GFP vs humanized-ribosome RFP mutants, fluorescence, 24 h; stronger effect = lower value; DMSO median 0, no signal -100 | hit rate 1.6% among 350,000;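 active = significant combined selectivity score with lowered wild-type GFP, culture density cut under 30%, mutant RFP and density less affected; inactive = any of these conditions unmet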
FN deposition inh: fibronectin deposition inhibition; AH1F fibroblasts, Alexa488-fibronectin deposition fluorescence, overnight; inhibition, % at 12.6 µM; hit rate 0.086% among 350,000;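 active = mean inhibition across replicates of 30% or more, regardless of how many single replicates reach that level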
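test system = AH1F fibroblasts assembling fluorescent fibronectin matrix | quantity = 10000 AH1F cells per well | buffer or medium = DMEM plus 2% serum, read in PBS | doses = single dose, pinned | incubation = 1 h cell attachment, overnight exposure to compound and label | detection = fluorescence at 485 nm excitation, 525 nm emission | read-out basis = inhibition from reduced deposited-fibronectin fluorescence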
SIRT5 block: inhibitors of human sirtuin-5 desuccinylase. hit rate 1.1% among 330,000. inhibition, % at 15 µM. Purified SirT5, succinyl-peptide AMC, trypsin-coupled fluorescence. Q9NXA8; in the data active = inhibition above about 15%
Statin myotox sup: protects C2C12 myotubes from simvastatin toxicity; hit rate 0.78% among 330,000; rescue of ATP level, % at 7.49 µM; ATP luminescence, 48 h; scaled: DMSO 0, geranylgeraniol control 100; AID 602340;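 active = mean ATP rescue above about 67%, or every replicate alone reaching that limit, limit read from the data, passing the limit was not always enough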;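 note: myotubes were challenged with 10 µM simvastatin during compound exposure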
E-sel inducer: induces E-selectin expression in human endothelial cells; P16581; HUVEC E-selectin immunofluorescence imaging; normalized: neutral wells 0, TNF-alpha wells 100; activation, % at 7.58 µM; hit rate 0.37% among 260,000;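 active = mean E-selectin-positive cell signal at least 10% of the positive control, reached in at least 60% of replicates, without over 20% cell loss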
Target sequence (P16581 whole entry, looked up): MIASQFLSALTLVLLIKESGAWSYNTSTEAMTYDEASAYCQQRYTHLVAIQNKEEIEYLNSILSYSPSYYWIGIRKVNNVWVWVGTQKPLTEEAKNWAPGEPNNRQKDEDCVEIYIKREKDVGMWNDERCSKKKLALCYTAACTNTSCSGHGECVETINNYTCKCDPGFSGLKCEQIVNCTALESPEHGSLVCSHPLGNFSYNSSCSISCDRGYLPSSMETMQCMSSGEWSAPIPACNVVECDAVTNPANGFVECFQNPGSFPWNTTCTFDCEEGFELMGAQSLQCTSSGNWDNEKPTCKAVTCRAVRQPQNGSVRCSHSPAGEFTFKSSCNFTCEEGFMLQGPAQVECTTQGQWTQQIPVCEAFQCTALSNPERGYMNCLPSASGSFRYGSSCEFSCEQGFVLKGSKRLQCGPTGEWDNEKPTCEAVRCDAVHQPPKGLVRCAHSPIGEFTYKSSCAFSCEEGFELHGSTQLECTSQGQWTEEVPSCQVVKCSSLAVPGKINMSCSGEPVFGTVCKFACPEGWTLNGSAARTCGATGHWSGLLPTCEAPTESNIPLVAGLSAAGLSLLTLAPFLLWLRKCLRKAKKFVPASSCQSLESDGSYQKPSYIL
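Assay system: HUVEC, human umbilical vein endothelial cells / Amount: 3,000 HUVEC/well / Controls: TNF-alpha positive control, DMSO neutral control / Compound dosing: single concentration / Medium: EGM-2 over gelatin coat / Evaluation: percent E-selectin-positive cells / Signal: immunofluorescence imaging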
FGF22 binding: binders of recombinant human FGF22 by thermal shift. Q9HCT0. SYPRO orange fluorescence; percent of sucrose octasulfate shift, DMSO zero. activity (Tm shift, normalised), % at 9.99 µM. hit rate 1.5% among 340,000. AID 651658;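 active = mean Tm shift, scaled 0 neutral to 100 positive control, at about 1.3% or above, every replicate too, limit read from the data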
Each line names hits and unclear results; the compound was inactive in the other large screens; ! = repeats disagree.

COC(=O)[C@]1(C)N[C@H](CN(C)C(=O)c2ccc(C(C)(C)C)cc2)[C@@H]2C(=O)N(Cc3ccccc3)C(=O)[C@@H]21	FGF22 binding 43 (no result: SIRT5 block)
COc1cc(Cl)c(CN2CCCC(CO)(Cc3cccc(Cl)c3)C2)cc1OC (configuration not stated)	none
CO[C@H]1CN(C)C(=O)c2ccc(NC(=O)c3ccccc3F)cc2OC[C@H](C)NC[C@@H]1C	none (no result: Statin myotox sup, FGF22 binding)
O=C(/C=C/c1cccc([N+](=O)[O-])c1)NCCSCc1ccc(Cl)cc1	Ecoli rRNA inh -20 (no result: FN deposition inh, Statin myotox sup, E-sel inducer)
Cc1cc(C)cc(N(C(C)C(=O)NCCC2=CCCCC2)S(C)(=O)=O)c1 (configuration not stated)	Statin myotox sup 93.2 (no result: FN deposition inh, E-sel inducer)
CC1(C)CC(=O)C=C(c2ccc(COC(=O)c3ccc(-c4ccccc4)cc3)cc2)C1=O	none
Cc1ccc(CSc2nnc([C@@H]3CCCN3C(=O)OC(C)(C)C)o2)cc1	Ecoli rRNA inh -15.6
O=C(Nc1cccc(S(=O)(=O)C(F)F)c1)c1ccc(S(=O)(=O)N2CCCC2)cc1	none (no result: FN deposition inh, E-sel inducer)
C[C@@H]1CCCCO[C@@H](CN(C)CC2CCCCC2)[C@H](C)CN([C@@H](C)CO)C(=O)c2cc(NC(=O)Nc3ccc4c(c3)OCO4)ccc2O1	FGF22 binding 1.4 (no result: FN deposition inh)
CCCCN(CCCC)Cc1ccc(C(=O)NN)o1	FGF22 binding 44 (no result: E-sel inducer)
O=C(O)c1ccc2c(c1)C1C=CCC1C(c1cc3c(cc1Br)OCO3)N2 (configuration not stated)	none (no result: Statin myotox sup)
COc1ccc(NC(=O)N(C)C[C@H]2OCCCC[C@@H](C)Oc3ccc(NC(=O)Cc4ccccc4)cc3C(=O)N([C@H](C)CO)C[C@@H]2C)cc1	SIRT5 block 19 (no result: FN deposition inh, Statin myotox sup)
CCCOc1ccc(/C(O)=C2/C(=O)C(=O)N(CCCn3ccnc3)C2c2ccco2)cc1 (configuration not stated)	none (no result: Ecoli rRNA inh, SIRT5 block, Statin myotox sup, E-sel inducer, FGF22 binding)
C[C@@H]1CCCCO[C@@H](CN(C)C(=O)CCCN(C)C)[C@@H](C)CN([C@H](C)CO)C(=O)c2cc(NS(=O)(=O)c3ccccc3)ccc2O1	SIRT5 block 19 (no result: Statin myotox sup)
O=C(C[C@H]1CC[C@@H](NS(=O)(=O)c2cccc(F)c2)[C@H](CO)O1)NCc1ccc2c(c1)OCO2	none
CCc1c(O)nc(SC2CC(=O)N(c3ccccc3)C2=O)[nH]c1=O (configuration not stated)	Statin myotox sup 106 (no result: Ecoli rRNA inh, FN deposition inh, SIRT5 block, E-sel inducer, FGF22 binding)
Cc1cc(NC(=O)CSCC(=O)N(C)Cc2ccc(Cl)c(Cl)c2)no1	none (no result: FN deposition inh)
Clc1cc(Br)ccc1OCCN1CCOCC1	SIRT5 block 26 (no result: Statin myotox sup)
CCCNC(=O)N1[C@@H]2CN(C(=O)C3CCOCC3)c3ccccc3[C@@H]2[C@@H]1CO	none (no result: FN deposition inh)
C[C@@H]1CN([C@H](C)CO)C(=O)c2cc(NC(=O)Cc3ccccc3)ccc2O[C@@H](C)CCCCO[C@@H]1CN(C)Cc1ccc2c(c1)OCO2	none (no result: FN deposition inh, SIRT5 block, Statin myotox sup)
C#CCOc1ccccc1CNc1ccccc1	FGF22 binding 43.2 (no result: Ecoli rRNA inh, Statin myotox sup, E-sel inducer)
CC(=O)Oc1ccc(/C=C2/CCc3ccccc3C2=O)cc1	Ecoli rRNA inh -30.7
O=C(CN1CCCC1)Nc1ccc(Oc2ccc(NC(=O)CN3CCCC3)cc2)cc1	FN deposition inh 30 (no result: Ecoli rRNA inh, SIRT5 block, Statin myotox sup, E-sel inducer, FGF22 binding)
COc1ccc(CN(C)C[C@@H]2Oc3ccc(NC(=O)c4ccncc4)cc3CC(=O)N([C@H](C)CO)C[C@@H]2C)cc1	none
CCCN1[C@H](C(=O)OC)[C@@H](CO)[C@@H]2Cn3c(ccc(-c4cccc(OC)c4)c3=O)[C@@H]21	none (no result: SIRT5 block)
CCCC(=O)Nc1ccc2c(c1)C(=O)N(C)C[C@@H](OC)[C@@H](C)CN(Cc1cccc(F)c1)[C@@H](C)CO2	none
C[C@H](CO)N1C[C@H](C)[C@@H](CN(C)S(=O)(=O)c2cn(C)cn2)OCCCC[C@H](C)Oc2ccc(NS(=O)(=O)c3ccccc3)cc2C1=O	none (no result: Statin myotox sup)
CCOC(=O)c1[nH]c2ccc(Br)cc2c1NC(=O)CCN1CCOCC1	none (no result: Statin myotox sup)
O=C(NNC(=O)C1CCCCC1)c1ccc(Br)cc1	Ecoli rRNA inh -24 (no result: Statin myotox sup)
Cc1ccn2c(Nc3ccccc3)c(-c3ccccn3)nc2c1	none (no result: E-sel inducer)
O=C(CSc1ccc(Cl)cc1)N1CCN(c2c(Cl)cccc2[N+](=O)[O-])CC1	Statin myotox sup 67 (no result: Ecoli rRNA inh, FN deposition inh, SIRT5 block, E-sel inducer, FGF22 binding)
Clc1ccc(C2=NNC(=NCC3CCCO3)SC2)cc1 (configuration not stated)	FGF22 binding 43 (no result: Statin myotox sup)
COc1ccc2c3c(n(C)c2c1)[C@H](CO)N(C)CC31CCN(S(C)(=O)=O)CC1	none (no result: FN deposition inh, SIRT5 block, Statin myotox sup, E-sel inducer, FGF22 binding)
COCCNC(=O)C[C@H]1C[C@H]2c3cc(NS(C)(=O)=O)ccc3O[C@H]2[C@@H](CO)O1	none
